Variants at the floor of the assay were thinned out.
B1: tRNA (parent)
chain: GUUCCGUUGGCGUAAUGGUAACGCGUCUCCCUCCUAAGGAGAAGACUGCGGGUUCGAGUCCCGUACGGAACG

Variants of: B1
Experiment: yeast fitness relative to wild type (ratio to wild type); higher = fitter; tRNA-Arg(CCU), competitive growth, 37 C, YPD
How it was run: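 Variants of the tRNA-Arg(CCU) gene were chemically synthesised with a 3% per-site mutation rate across 69 sites and placed at the native genomic locus in Saccharomyces cerevisiae. Six parallel replicates of the pooled strains were competed in YPD at 37°C for 24 hours, and gene amplicons from the start and end populations were read by 100-nucleotide paired-end sequencing. Darwinian fitness relative to wild type was derived from changes in genotype frequencies. Genotypes required ≥ 100 starting reads, and estimates < 0.5 were set to 0.5.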

Variant | yeast fitness
C30U C31G A57U | ≤ 0.5
C30U G39C C60U | ≤ 0.5
C31A C34G A43C C61U | ≤ 0.5
C30U C31U C49A | ≤ 0.5
C31G C61U | 0.834
C31A A40U U53G G56C C62G A70C | ≤ 0.5
C31A A37U G67C | 0.575
C31G G67U | 0.655
C31G G48C | 0.811
C31G C33G A57U A65U | ≤ 0.5
C30G U32A A40G C61G | ≤ 0.5
C31G A57U A69G | 0.774
C30U C34G G39A C49G C61U | ≤ 0.5
C31A U53A A65U | ≤ 0.5
C31A C60G | 0.516
C30U C46G C49U A69C | ≤ 0.5
C30U G52C C66G | 0.707
C31G G50C G58C | 0.571
C31A G67U | 0.755
C31A G67C | 0.846
C31A A40C G52A C61A | 0.528
C30U G39A C60G | 0.57
C30U U47A | 0.695
C30U U47G | 0.588

Variant | yeast fitness
C30U G41A A69C | ≤ 0.5
C30G U64A A70C | ≤ 0.5
C31A U32C U53C C60G | ≤ 0.5
C30U C61G A65C | ≤ 0.5
C31A G39C C66U | ≤ 0.5
C31G C33U A37C C61U A65U | ≤ 0.5
C31G C33U A42U | 0.649
C30U U32A A57U | 0.692
C31A U35A C55G G58C | ≤ 0.5
C30U A37U | 0.65
C30U A43U G51C | ≤ 0.5
C30G U47C | 0.701
C30U C31G A65C | 0.821
C31G A70U | 0.938
C31G A70C | 0.689
C30U C49U G52A | 0.584
C30U G39A A40G G67A | ≤ 0.5
C31A A43C | 0.832
C31G G68A | 0.802
C31G A43U C46G C62U | ≤ 0.5
C31G C55A A57U U59C C60U | ≤ 0.5
C31A C49G | 0.64
C30U U32A A36U A37U | ≤ 0.5
C31G C33G A57C | ≤ 0.5

Variant | yeast fitness
C31A C46U | 0.947
C31G A43U C46G A70U | 0.527
C31G G44A G51C A65G | 0.537
C31G C55G | 0.592
C31G C55U | 0.683
C31A C33G A45G G48A | ≤ 0.5
C31A C60A A65U | 0.619
C31G C33G U47A | 0.581
C31G A69U | 0.752
C31G A69C | 0.907
C31A A42G G67A A69U | 0.625
C31G C34G C66A | 0.568
C30U G44A G48C A70G | ≤ 0.5
C31A A42G A57U U59A | ≤ 0.5
C31G G38U | 0.804
C30U C34U A37U U59C A65U | ≤ 0.5
C31A A57C | 0.544
C31A A57G | 0.777
C30U C49A | 0.547
C30U C49G | 0.718
C30U A36C A37G U47C | ≤ 0.5
C30U C31G C33U A37C A65C | ≤ 0.5
C30U C46A C66U | 0.83
C31A A40G A43G G52C U59G | ≤ 0.5

Variant | yeast fitness
C30U C66U | 0.777
C30U A45G A65G | 0.538
C30U U59A A69C | ≤ 0.5
C31A A37G A65U | 0.629
C31G G41A G52C C60U C62G C66G | 0.539
C31A G51A | 0.603
C31A A40U A42G | 0.606
C31G G56A | 0.98
C31G G56U | 0.723
C31G A43G | 0.982
C31G A43C | 0.932
C30U G48C A65G | 0.606
C30U G38C U64C A65G | ≤ 0.5
C30U G50C C61G | ≤ 0.5
C30U C33G A65C | 0.577
C31G G67C A69U | ≤ 0.5
C31G A57U A69C A70G | ≤ 0.5
C31G C55G A65C | ≤ 0.5
C31G A40G A45C U53A | ≤ 0.5
C30U A45U C49G | 0.713
C31G C61G C62G | 0.514
C30U C61U G63A A65G | ≤ 0.5
C30U U32G A37G G63A | ≤ 0.5
C31A C46U G67U | 0.684

Variant | yeast fitness
C30U U47A G67C A70U | ≤ 0.5
C31G A45C C49A | 0.807
C31G C62A | 0.607
C31A A42U | 0.909
C30U A45C G58A G67U | ≤ 0.5
C30U G51A C66U A70C | ≤ 0.5
C31G G44C U53C A65U A70G | ≤ 0.5
C31A U32C C46U | ≤ 0.5
C30U C34G | 0.715
C31A G38A C46U A69U | ≤ 0.5
C30U G48A G67A | ≤ 0.5
C31G G58C | 0.88
C31G C34U A40C C60A C61A G63A | ≤ 0.5
C30U A42C G48C U64C | ≤ 0.5
C31A A43U G63A A70C | ≤ 0.5
C31A G68U A69C | ≤ 0.5
C30U A70G | 0.941
C30U A70C | 0.869
C30U A70U | 0.962
C30U G63C A69U | 0.527
C30U C60G C61A A69G | ≤ 0.5
C31A G44A A57G A65C A70U | ≤ 0.5
C31G G41A U47C G52C C60U C62G C66G | ≤ 0.5
C31A G51A G58C | 0.561

Variant | yeast fitness
C31G A42G | 0.721
C31A C62A | 0.6
C30U U54A G63A | 0.704
C31A A37G | 0.672
C31A A37C | 0.665
C31G A36U U53C C61A G68A | ≤ 0.5
C30U | 1.01
C31G A37U A42U A65C | ≤ 0.5
C31A A36C | 0.558
C31G A40G C49U G50C | ≤ 0.5
C30G U47A G68A | ≤ 0.5
C31G A45U U47A | 0.521
C31G A40G A45C U47C U53A A70U | ≤ 0.5
C31A A37G G38A A40G | ≤ 0.5
C31A A37G C55U A57G | 0.531
C31A A40G A43C G44A | ≤ 0.5
C30U U54A G68C | ≤ 0.5
C31A U59G | 0.771
C30U A36U A70C | ≤ 0.5
C31G G48A C55A C62A | ≤ 0.5
C31G G44A U47A G51C C66U | ≤ 0.5
C31G A36C G68A A70C | ≤ 0.5
C31A U47A | 0.673
C30U G58A | 0.919

Variant | yeast fitness
C30U G58C | 0.822
C31A G44A C55G A70G | ≤ 0.5
C31A G51C C55G A57U | ≤ 0.5
C30U C31A | 0.754
C30U C31G | 0.79
C30G G68C | 0.691
C30G G68A | 0.698
C30G G68U | 0.64
C30U G51A C55A | 0.686
C30U G44A C46A | 0.637
C31A G44C G63A | ≤ 0.5
C30U A57G C66U | 0.53
C31A A42C C46U | 0.592
C31A U35C G41A | ≤ 0.5
C30G U64A | 0.784
C31A A37C U47C G67A | ≤ 0.5
C31A A65U | 0.725
C30U U54A | 0.561
C31G G63A | 0.848
C31G G41A G52C A65U G67C | ≤ 0.5
C30U C33G | 0.691
C30U C33U | 0.669
C30U A36C A65C | 0.615

— the RNAGym collection of RNA variant scans (doi:10.1126/science.aae0568)
